ChEMBL document CHEMBL1145023, “Homology modeling of rat and human cytochrome P450 2D (CYP2D) isoforms and computational rationalization of experimental ligand-binding specificities” (J Med Chem, 2003)

Legend:
Type in all cases: ADME
[1] = target: T1, Cytochrome P450 2D3 (Rattus norvegicus, UniProt P12938); assay: Inhibition of MAMC O-dealkylation mediated by rat Cytochrome P450 2D3 expressed in Saccharomyces cerevisiae
T1 sequence (P12938 whole entry): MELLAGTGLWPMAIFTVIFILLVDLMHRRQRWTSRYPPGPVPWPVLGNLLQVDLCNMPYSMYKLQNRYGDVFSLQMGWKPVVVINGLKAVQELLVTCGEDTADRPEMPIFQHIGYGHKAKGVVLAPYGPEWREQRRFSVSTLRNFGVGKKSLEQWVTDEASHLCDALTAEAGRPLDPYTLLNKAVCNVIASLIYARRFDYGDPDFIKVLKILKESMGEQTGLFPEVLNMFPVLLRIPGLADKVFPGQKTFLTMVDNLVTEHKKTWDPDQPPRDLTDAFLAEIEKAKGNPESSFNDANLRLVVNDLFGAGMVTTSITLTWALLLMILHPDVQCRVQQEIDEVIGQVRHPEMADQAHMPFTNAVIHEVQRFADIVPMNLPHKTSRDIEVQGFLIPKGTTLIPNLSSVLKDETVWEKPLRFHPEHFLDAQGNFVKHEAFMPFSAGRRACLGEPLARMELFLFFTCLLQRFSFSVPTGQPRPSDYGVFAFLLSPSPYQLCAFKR
Summary of the method: (§1)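 Rat CYP2D isozymes are singly expressed in S. cerevisiae and used as microsomes in 100 mM phosphate, pH 7.4, at 37 °C. MAMC is 100 μM final, with or without varying inhibitor, after a 5 min preincubation. NADPH-regenerating system is added to start the reaction.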

[2] = target: T2, Cytochrome P450 2D4 (Rattus norvegicus, UniProt Q64680); assay: Inhibition of MAMC O-dealkylation mediated by rat Cytochrome P450 2D4 expressed in Saccharomyces cerevisiae; summary of the method: as §1
T2 sequence (Q64680 whole entry): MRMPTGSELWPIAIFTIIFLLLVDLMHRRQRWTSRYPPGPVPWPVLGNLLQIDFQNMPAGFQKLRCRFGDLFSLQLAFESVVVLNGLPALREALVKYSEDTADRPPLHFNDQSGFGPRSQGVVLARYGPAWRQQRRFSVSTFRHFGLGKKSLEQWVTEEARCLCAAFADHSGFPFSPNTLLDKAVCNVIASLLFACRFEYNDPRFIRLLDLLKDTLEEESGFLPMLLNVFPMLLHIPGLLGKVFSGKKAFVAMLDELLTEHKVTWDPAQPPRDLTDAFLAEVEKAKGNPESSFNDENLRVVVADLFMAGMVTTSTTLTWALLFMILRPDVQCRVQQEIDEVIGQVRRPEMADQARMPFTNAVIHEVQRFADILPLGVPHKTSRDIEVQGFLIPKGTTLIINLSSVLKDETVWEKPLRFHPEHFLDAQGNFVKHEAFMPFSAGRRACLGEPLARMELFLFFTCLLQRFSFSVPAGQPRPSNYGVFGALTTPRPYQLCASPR

[3] = target: T3, Cytochrome P450 2D1 (Rattus norvegicus, UniProt P10633); assay: Inhibition of MAMC O-dealkylation mediated by rat Cytochrome P450 2D1 expressed in Saccharomyces cerevisiae
T3 sequence (P10633 whole entry): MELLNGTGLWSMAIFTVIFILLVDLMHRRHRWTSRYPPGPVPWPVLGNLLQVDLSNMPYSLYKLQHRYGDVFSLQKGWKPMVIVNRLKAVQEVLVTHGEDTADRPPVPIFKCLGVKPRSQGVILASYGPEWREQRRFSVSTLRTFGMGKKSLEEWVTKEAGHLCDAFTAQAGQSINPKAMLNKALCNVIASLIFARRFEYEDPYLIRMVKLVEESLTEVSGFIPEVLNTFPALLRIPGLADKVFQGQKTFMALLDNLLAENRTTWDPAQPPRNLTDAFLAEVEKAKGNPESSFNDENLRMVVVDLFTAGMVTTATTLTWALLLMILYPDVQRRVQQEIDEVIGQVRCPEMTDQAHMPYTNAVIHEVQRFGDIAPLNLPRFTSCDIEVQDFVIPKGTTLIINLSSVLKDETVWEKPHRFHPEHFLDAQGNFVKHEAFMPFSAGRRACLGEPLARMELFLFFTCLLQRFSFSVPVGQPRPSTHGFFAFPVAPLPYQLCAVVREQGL
Summary of the method: as §1, with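 “°C. Enzyme concentrations are 52.0 nM (2D1), 3.1 nM (2D2), 3.6 nM (2D3) and 21.9 nM (2D4).” for “°C.”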

[4] = target: T4, Cytochrome P450 2D26 (Rattus norvegicus, UniProt P10634); assay: Inhibition of MAMC O-dealkylation mediated by rat Cytochrome P450 2D2 expressed in Saccharomyces cerevisiae; summary of the method: as §1
T4 sequence (P10634 whole entry): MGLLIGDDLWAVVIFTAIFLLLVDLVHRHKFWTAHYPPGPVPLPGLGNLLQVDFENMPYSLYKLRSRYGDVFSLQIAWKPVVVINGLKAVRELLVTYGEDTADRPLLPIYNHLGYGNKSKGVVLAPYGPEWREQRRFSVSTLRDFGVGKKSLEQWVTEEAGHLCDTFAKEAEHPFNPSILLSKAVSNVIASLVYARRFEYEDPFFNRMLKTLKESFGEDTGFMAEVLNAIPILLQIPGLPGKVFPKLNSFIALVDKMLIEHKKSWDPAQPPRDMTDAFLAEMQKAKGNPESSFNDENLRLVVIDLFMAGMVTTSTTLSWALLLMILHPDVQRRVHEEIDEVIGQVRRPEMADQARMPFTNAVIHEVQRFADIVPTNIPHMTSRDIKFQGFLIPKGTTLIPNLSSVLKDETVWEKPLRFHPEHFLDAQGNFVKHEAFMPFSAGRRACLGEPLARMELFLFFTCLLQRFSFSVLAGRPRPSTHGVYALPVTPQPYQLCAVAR

[5] = target: Cytochrome P450 2D6 (Homo sapiens, UniProt P10635); assay: Inhibition of MAMC O-dealkylation mediated by human Cytochrome P450 2D6 expressed in human lymphoblastoid cell line
Chain of Cytochrome P450 2D6 (P10635 whole entry): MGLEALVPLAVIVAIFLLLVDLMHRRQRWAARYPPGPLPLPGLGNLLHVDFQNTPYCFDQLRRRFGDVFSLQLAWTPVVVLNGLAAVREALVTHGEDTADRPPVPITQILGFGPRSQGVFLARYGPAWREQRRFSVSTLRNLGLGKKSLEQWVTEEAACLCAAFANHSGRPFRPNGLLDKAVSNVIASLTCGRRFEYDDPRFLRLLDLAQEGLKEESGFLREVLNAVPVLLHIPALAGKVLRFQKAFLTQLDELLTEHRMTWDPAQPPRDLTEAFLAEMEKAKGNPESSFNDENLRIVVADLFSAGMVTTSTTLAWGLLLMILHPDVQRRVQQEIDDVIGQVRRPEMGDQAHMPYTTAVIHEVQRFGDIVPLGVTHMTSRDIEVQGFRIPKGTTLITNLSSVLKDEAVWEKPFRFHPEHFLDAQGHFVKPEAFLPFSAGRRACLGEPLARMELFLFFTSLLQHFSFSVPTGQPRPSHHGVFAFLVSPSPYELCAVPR
Summary of the method: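 Human CYP2D6 (1 nM) competition run as a microplate-reader fluorescence assay. MAMC is the substrate at 10 μM final, with and without a range of inhibitor concentrations. IC50 is obtained by nonlinear least-squares one-site competition fitting.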

## COc1ccc2c(CN(C)C)cc(=O)oc2c1
[1]
  IC50: 862 µM
[2]
  IC50: 1180 µM
[3]
  IC50: 329 µM
[4]
  IC50: 307 µM
[5]
  IC50: 74.2 µM

## COc1ccc2c3c1O[C@H]1[C@@H](O)C=C[C@H]4[C@@H](C2)N(C)CC[C@@]341 [CODEINE]
[1]
  IC50: 4090 µM
[2]
  IC50: 2220 µM
[3]
  IC50: 1320 µM
[4]
  IC50: 238 µM

## N=C(N)N1CCc2ccccc2C1 [DEBRISOQUIN]
[1]
  IC50: 1750 µM
[2]
  IC50: 747 µM
[3]
  IC50: 529 µM
[4]
  IC50: 107 µM
[5]
  IC50: 23.8 µM

## CC(C)NC[C@@H](O)COc1cccc2ccccc12 [DEXPROPRANOLOL]
[1]
  IC50: 155 µM
[2]
  IC50: 117 µM
[3]
  IC50: 182 µM
[4]
  IC50: 0.42 µM

## COc1ccc2c(c1)[C@]13CCCC[C@@H]1[C@H](C2)N(C)CC3 [DEXTROMETHORPHAN]
[1]
  IC50: 18.6 µM
[2]
  IC50: 136 µM
[3]
  IC50: 264 µM
[4]
  IC50: 5.6 µM
[5]
  IC50: 1.8 µM

## CC(C)NC[C@H](O)COc1cccc2ccccc12 [LEVOPROPRANOLOL]
[1]
  IC50: 172 µM
[2]
  IC50: 133 µM
[3]
  IC50: 571 µM
[4]
  IC50: 0.35 µM

## CNCCC=C1c2ccccc2CCc2ccccc21 [NORTRIPTYLINE]
[1]
  IC50: 14.2 µM
[2]
  IC50: 19.3 µM
[3]
  IC50: 204 µM
[4]
  IC50: 1.9 µM
[5]
  IC50: 2.3 µM

## [H]/N=C(/N)N/C(=N/[H])NCCc1ccccc1 [PHENFORMIN]
[1]
  IC50: 1930 µM
[2]
  IC50: 833 µM
[4]
  IC50: 45.4 µM
[5]
  IC50: 27 µM

## C=C[C@H]1C[N@@]2CC[C@H]1C[C@@H]2[C@@H](O)c1ccnc2ccc(OC)cc12 [QUINIDINE]
[1]
  IC50: 26.9 µM
[2]
  IC50: 47.2 µM
[3]
  IC50: 19.9 µM

## C=C[C@H]1C[N@@]2CC[C@H]1C[C@H]2[C@H](O)c1ccnc2ccc(OC)cc12 [QUININE]
[1]
  IC50: 12 µM
[2]
  IC50: 1.7 µM
[3]
  IC50: 46.5 µM
